DNA FID counter-1 – fluorescent intercalator displacement, NS3 helicase counter-screen; inhibition, % at 7.9 µM; actives 0.17% (n = 290,000); DNA fluorescent intercalator displacement, fluorescence;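 note: 0% = vehicle and 100% = reference compound; higher means more ethidium bromide displaced from hairpin DNA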
NS3 helicase inh – inhibitors of Hepatitis C virus NS3 helicase; NS3 helicase DNA unwinding, Cy5 molecular beacon fluorescence; inhibition, % at 10.9 µM; actives 0.56% (n = 290,000);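 active = inhibition above the mean of all tested compounds plus 3 SD, set per campaign, cut at about 35% in these data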;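 note: 0% = DMSO wells and 100% = thioflavine S control wells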
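Material: hepatitis C virus NS3 helicase domain fragment enzyme; measured by: Cy5 fluorescence, 0 and 60 min reads; control set: DMSO and thioflavine S; incubation: 60 min unwinding reaction at 25 °C after ATP addition; read-out basis: % inhibition from 60/0 min fluorescence ratio, DMSO 0%, thioflavine S 100%; repeats: singlicate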
VIM-2 inh – inhibitors of Pseudomonas aeruginosa VIM-2 metallo-beta-lactamase. inhibition, % at 5.6 µM. actives 0.89% (n = 290,000). AID 1527. purified VIM-2, nitrocefin hydrolysis, epi-absorbance fluorescence;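 active = inhibition above the mean of all tested compounds plus 3 SD, cutoff set per screening run, cut at about 7.5% in these data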;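 note: red hydrolysis product quenches plate fluorescence so inhibitors raise well fluorescence; 0% = enzyme with DMSO and 100% = DMSO without enzyme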
IMP-1 inhibitor – inhibitors of Pseudomonas aeruginosa IMP-1 metallo-beta-lactamase; purified IMP-1, nitrocefin hydrolysis, epi-absorbance fluorescence; actives 0.45% (n = 290,000); inhibition, % at 5.6 µM;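 active = inhibition above the mean plus 3 SD of all compounds in the same screening run, cut at about 4.5% in these data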;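 note: 0% = IMP-1 with DMSO and 100% = DMSO wells lacking enzyme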
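Test system: recombinant IMP-1 enzyme, purified / Medium: HEPES buffer pH 7.1 with ZnSO4 and Brij 35 / Doses: single dose, 5.6 µM / Times: 25 °C, 15 min preincubation, 25 min reaction / Detection: Epi-absorbance via hydrolysed-nitrocefin quenching of white-plate fluorescence, 480/530 nm, EDTA stop / Evaluation: percent inhibition from optical density relative to buffer-blank wells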
NS3 hel confirm – HCV NS3 helicase inhibition, confirmation assay; shares compounds with NS3 helicase inh; AID 1943; NS3 helicase DNA unwinding, Cy5 molecular beacon fluorescence; inhibition, % at 10.9 µM; actives 31% (n = 1,600);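 active = inhibition above the mean of all tested compounds plus 3 SD, cutoff set per campaign, cut at about 36% in these data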
DNA FID counter-2 – counter-screen for HCV NS3 helicase inhibitors: DNA intercalator displacement; shares compounds with NS3 helicase inh; DNA fluorescent intercalator displacement, fluorescence; inhibition, % at 7.9 µM; actives 4% (n = 1,600); AID 1945;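 note: 0% = vehicle and 100% = reference compound; higher means more displacement of ethidium bromide from the DNA hairpin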
DNA FID DR – counter-screen for HCV NS3 helicase inhibitors: DNA intercalator displacement dose response; fluorescent intercalator displacement from DNA, fluorescence; 120 tested, under 10 active; shares compounds with NS3 helicase inh; IC50, µM; AID 2172; call rule not given here
* hit, by the source's call; i = inactive; . = no result given. Sampled rows, rich in hits. Any-hit rate of the full collection: about 1.9%. Cut-off read from the data, not from the text of the source, unless noted: active = inhibition above about 37%; inactive = the rest.

SMILES	DNA FID counter-1	NS3 helicase inh	VIM-2 inh	IMP-1 inhibitor	NS3 hel confirm	DNA FID counter-2	others
O=C(N/N=C/c1c(O)ccc2ccccc12)c1cccnc1	-10	87*	-2	0	29	-18
COc1cc(/C=C2\SC(=S)N(NC(=O)c3ccccc3O)C2=O)ccc1O	27	-2	-4	-8	.	.
O=C(COC(=O)c1cc(-c2ccco2)nc2ccccc12)NCc1ccc2c(c1)OCO2	-23	41*	-3	-2	86*	54*
COc1ccc(CNC(=O)CN2C(=O)C(c3ccccc3)Oc3cccnc32)cc1 (configuration not stated)	-25	5	-2	0	.	.
Oc1ccc(Br)cc1C=Nc1ccc2c3c(cccc13)CC2	-13	48*	2	-2	-5	12
CCOC(=O)C1=C(N)N2C(=O)C(C)SC2=C(C(=O)OCC)C1c1ccc(O)cc1 (configuration not stated)	-29	39*	0	0	-27	-29
COC/C=C/C1=CC2=CC(=O)C(C)(OC(=O)c3cnc4ccccc4n3)C(=O)C2=CN1C1CCCCC1 (configuration not stated)	-21	38*	-1	-3	10	-13
COc1ccc([N+](=O)[O-])cc1NCc1cccc([N+](=O)[O-])c1	9	41*	-2	0	-6	23
Cc1ccc(C2C(C(=O)c3cc4ccccc4o3)=C(O)C(=O)N2c2cc(C)on2)cc1 (configuration not stated)	-37	65*	0	0	123*	-24	DNA FID DR=>79
O=C1c2cccc(O)c2C(=O)c2c(O)cccc21	1	9	2	-2	.	.
C=CCN1C(=O)/C(=c2\sc3nc(=O)c(Cc4ccc(OC)c(OC)c4)nn3c2=O)c2ccccc21	-19	46*	1	0	-2	-4
O=C(CSc1nnc(CNC(=O)c2ccco2)o1)Nc1ccc(F)cc1	-3	5	-3	-3	.	.
COC(=O)C(=C/C(C)=C/c1cccnc1)C(=O)OC	3	-1	-1	0	.	.
O=C(Nc1ccc(F)cc1)C1=CC(=O)N2CCN=C2S1	8	-14	-3	0	.	.
CCn1cc(C(=O)NCCCN(CC(C)C)CC(C)C)c(=O)c2cc(S(=O)(=O)N(C)C3CCCCC3)ccc21	-1	10	-1	-4	.	.
CN1C(=O)c2cccc(NCCCN3C(=O)c4ccccc4C3=O)c2C1=O	2	-1	-3	0	.	.
COCCCNC(=O)CCN1N=C(c2ccccc2)CCC1=O	-7	-7	-3	-2	.	.
CC1(C)Cc2c(c(-c3ccco3)nc3sc4c(NCCCO)ncnc4c23)CO1	-6	60*	1	9.3*	-21	-18
O=C(Cn1ccc2cc(S(=O)(=O)N3CCCCC3)ccc21)NCc1ccccc1F	-24	-9	-1	-2	.	.
CCOC(=O)C1CCCN(C(=O)/C(=C/c2ccco2)NC(=O)c2ccccc2)C1 (configuration not stated)	-48	45*	1	5.2*	-16	-37
COc1ccccc1N1CCN(C(=O)CCc2nnc3ccc(N4CCC(C)CC4)nn23)CC1	-59	-5	-1	-3	.	.
O=C(COc1ccc(Br)cc1)NCCCNC(=O)c1cnccn1	-13	3	-3	-2	.	.
Cc1ccc(C(=O)N/N=C/c2ccc(-c3ccc(Br)cc3[N+](=O)[O-])o2)o1	-11	48*	-2	1	2	9
COc1ccc(C2C(C(=O)c3cccs3)=C(O)C(=O)N2c2nncs2)cc1 (configuration not stated)	3	7	5	-2	.	.
O=C(COC(=O)c1ccccc1SCC(=O)N1CCCC1)Nc1ccccc1	-43	38*	-1	-3	-11	-17
SMILES	DNA FID counter-1	NS3 helicase inh	VIM-2 inh	IMP-1 inhibitor	NS3 hel confirm	DNA FID counter-2	others
COc1ccc(/C=N\NC(=O)c2cc(O)c(O)c(O)c2)cc1COc1ccc(C(=O)OCC(C)C)cc1	-16	39*	0	-2	56*	-9	DNA FID DR=>79
Cc1nc(-c2ccc3c(c2)CCC(=O)N3)cs1	-3	1	-1	-1	.	.
C=CCOc1c(Cl)cc(CNc2ccc(N(C)C)cc2)cc1OC	-2	51*	1	-2	23	21
Cc1cc(NC(=O)c2cncc(Br)c2)ccc1NC(=O)c1cc2ccccc2o1	-15	-5	-1	-4	.	.
CCN(CC)c1ccc(N=Cc2ccccc2[N+](=O)[O-])cc1	0	41*	-1	-2	2	15
COc1ccc(CC(C)N2CCN(c3ccccc3OC)CC2)cc1OC (configuration not stated)	-2	-13	-3	-4	.	.
CCOC(=O)N1CCC(NC(=O)c2cc3c(C)nc4ccccc4c3o2)CC1	-31	-4	2	-1	.	.
CCOC(=O)c1ccc(N2NC(=O)/C(=C/c3ccc(OC(=O)c4ccco4)c(OC)c3)C2=O)cc1	-5	29	-2	-2	.	.
CC(=C\c1ccccc1)/C=C1/SC(=S)N(CCC(=O)O)C1=O	-9	51*	5	3	65*	-9
CCOC(=O)C1CCN(C(=S)Nc2ccc(C)cc2)CC1	-3	7	-3	-3	.	.
O=C(Nc1ccc(Cc2ccncc2)cc1)c1cc([N+](=O)[O-])ccc1N1CCOCC1	-7	-3	-3	-2	.	.
Cc1nnc(C)n1N	0	-13	-1	-1	.	.
O=C(Nc1nc(-c2ccco2)c(-c2ccco2)s1)C1CCC1	-12	58*	-3	-3	47*	19	DNA FID DR=>79
COC(=O)c1ccc(Cn2nnc3c(=O)[nH]c(C4CCCN(S(=O)(=O)c5cccc(Cl)c5)C4)nc32)cc1 (configuration not stated)	-19	38*	-1	-1	-3	-40
Cc1c2ccccc2nc2c(F)c(NCCO)c(F)c(F)c12	-14	39*	3	3	-16	8
CCC(C)NC(=O)c1cc2cc3ccc(OC)cc3nc2o1 (configuration not stated)	-22	38*	2	0	-10	-29
O=C(NCCNc1ccc(Cl)cc1[N+](=O)[O-])c1ccccc1F	-5	41*	1	1	1	14
CCCCOc1ccc(-c2cc(C(F)(F)F)c(C#N)c(SCC(=O)O)n2)cc1	-38	43*	-2	-2	81*	-14	DNA FID DR=i
Cn1c(=O)n(C)c2cc(S(=O)(=O)N3CCN(c4ccccc4)CC3)ccc21	0	-19	-3	-3	.	.
COc1ccc(Cl)cc1NC(=O)CN(C)Cc1cccs1	-13	-2	-1	-1	.	.
CN1CCN(c2nc(-c3ccccn3)nc3ccccc23)CC1	21	7	3	-22	.	.
